Laboratory results: ChEMBL document CHEMBL1177636, “Optimization of isochromanone based urotensin II receptor agonists” (Bioorg Med Chem, 2010)
Active and inactive are the calls of the source. The rule behind the calls is not given here.

How the values were obtained:
Assay type in all cases: functional, cell-based
Urotensin-2 receptor = target: T1, Urotensin-2 receptor (Homo sapiens, UniProt Q9UKP6); test: (§1) Agonist activity against human urotensin 2 receptor expressed in […] cells assessed as beta-galactosidase activity after 5 days by R-SAT assay
T1 sequence (Q9UKP6 whole entry): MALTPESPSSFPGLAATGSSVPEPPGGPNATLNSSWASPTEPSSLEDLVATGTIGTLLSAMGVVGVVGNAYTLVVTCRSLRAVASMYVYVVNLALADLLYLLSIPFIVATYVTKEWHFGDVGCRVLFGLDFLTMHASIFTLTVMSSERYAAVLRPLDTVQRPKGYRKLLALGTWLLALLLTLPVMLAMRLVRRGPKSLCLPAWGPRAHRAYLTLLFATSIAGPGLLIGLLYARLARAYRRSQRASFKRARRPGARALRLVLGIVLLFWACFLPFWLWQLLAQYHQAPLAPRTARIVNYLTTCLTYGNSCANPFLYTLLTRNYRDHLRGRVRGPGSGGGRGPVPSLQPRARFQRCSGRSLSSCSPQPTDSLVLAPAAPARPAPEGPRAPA
In short: (§2)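 R-SAT in NIH-3T3 cells grown to 80% confluence in DMEM with 10% bovine calf serum, then transfected for 18 h with human UII receptor plus a β-galactosidase marker. Cells were frozen and thawed into DMEM with 0.4% calf serum and 30% UltraCulture, then incubated with compound for 5 days in 5% CO₂. Reporter read at 420 nm. Eight doses in triplicate, 2–5 EC₅₀ determinations, reported as mean ± SD; efficacy normalized to UII = 100%.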

[1] = target: T2, Urotensin-2 receptor (Homo sapiens) (UniProt Q9UKP6); test: Agonist activity against human urotensin 2 receptor expressed in […] cells assessed as beta-galactosidase activity after 5 days by R-SAT assay relative to Urotensin-2; in short: as §2
T2 sequence (whole entry): T1 sequence (Q9UKP6 whole entry)

[2] = target: T2, Urotensin-2 receptor (Homo sapiens); test: as §1; in short: as §2
[3] = target: Somatostatin receptor type 4 (Homo sapiens) (UniProt P31391); test: Agonist activity against human SST4 receptor expressed in […] cells assessed as beta-galactosidase activity at 3 uM after 5 days by R-SAT assay
Somatostatin receptor type 4 (Homo sapiens), sequence (P31391 whole entry): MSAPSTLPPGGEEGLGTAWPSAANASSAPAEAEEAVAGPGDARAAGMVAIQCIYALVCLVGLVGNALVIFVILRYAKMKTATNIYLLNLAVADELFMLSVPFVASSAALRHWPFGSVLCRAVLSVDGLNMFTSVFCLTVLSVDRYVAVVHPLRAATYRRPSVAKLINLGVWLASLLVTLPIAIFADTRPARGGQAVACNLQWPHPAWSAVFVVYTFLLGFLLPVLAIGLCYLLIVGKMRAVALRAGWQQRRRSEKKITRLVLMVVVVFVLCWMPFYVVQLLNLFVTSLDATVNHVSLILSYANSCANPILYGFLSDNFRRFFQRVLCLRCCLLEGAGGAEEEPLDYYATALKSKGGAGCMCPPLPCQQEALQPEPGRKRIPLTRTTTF

[4] = target: Somatostatin receptor type 1 (Homo sapiens) (UniProt P30872); test: Agonist activity against human SST1 receptor expressed in […] cells assessed as beta-galactosidase activity at 3 uM after 5 days by R-SAT assay
Somatostatin receptor type 1 (Homo sapiens), sequence (P30872 whole entry): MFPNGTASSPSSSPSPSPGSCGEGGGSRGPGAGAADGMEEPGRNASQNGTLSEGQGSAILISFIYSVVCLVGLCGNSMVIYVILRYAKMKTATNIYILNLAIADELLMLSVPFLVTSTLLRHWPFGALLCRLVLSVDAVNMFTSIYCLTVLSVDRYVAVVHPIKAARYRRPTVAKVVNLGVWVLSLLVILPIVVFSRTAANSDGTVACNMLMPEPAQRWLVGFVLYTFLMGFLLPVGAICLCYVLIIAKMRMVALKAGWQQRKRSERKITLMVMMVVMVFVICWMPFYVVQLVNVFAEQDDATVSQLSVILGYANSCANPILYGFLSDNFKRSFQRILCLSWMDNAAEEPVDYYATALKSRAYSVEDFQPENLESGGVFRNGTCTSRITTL

Row | EC50 (Urotensin-2 receptor) | Efficacy [1] | pEC50 [2] | Activity [3] | Activity [4] | SMILES
1 | 5.25 µM | 156% |  |  |  | COc1cc(OC)cc(C2(CCN(C)C)Cc3cc(C)c(C)cc3C(=O)O2)c1 (stereo unspecified)
2 | 0.501 µM | 110% |  |  |  | CN(C)CCC1(c2ccc(Cl)cc2)Cc2ccccc2CO1 (stereo unspecified)
3 | 1.15 µM | 54% |  |  |  | CN(C)CCC1(c2ccc(Oc3ccccc3)cc2)Cc2ccccc2C(=O)O1 (stereo unspecified)
4 | 0.692 µM | 47% |  |  |  | Cc1cc2c(cc1C)CC(CCN(C)C)(c1ccc(Cl)cc1)OC2 (stereo unspecified)
5 | 1.41 µM | 50% |  |  |  | CN(C)CCC1(c2cccc(-c3ccccc3)c2)Cc2ccccc2C(=O)O1 (stereo unspecified)
6 | 0.263 µM | 49% |  |  |  | Cc1cc2c(cc1C)CC(CCN(C)C)(c1ccc3ccccc3c1)OC2 (stereo unspecified)
7 | 2.24 µM | 145% |  |  |  | CC(C)N1C(=O)c2ccccc2CC1(CCN(C)C)c1ccc(Cl)cc1 (stereo unspecified)
8 | 0.676 µM | 172% |  |  |  | CN(C)CCC1(c2ccc(Cl)c(Cl)c2)Cc2ccccc2C(=O)O1 (stereo unspecified)
9 |  | inactive | inactive |  |  | CN(C)CCC1(c2ccc(C#Cc3ccccc3)cc2)Cc2ccccc2C(=O)O1 (stereo unspecified)
10 |  | inactive | inactive |  |  | CN(C)CCC1(c2ccc(Cl)cc2)Cc2cc(-c3ccccc3)ccc2C(=O)O1 (stereo unspecified)
11 | 2.29 µM | 152% |  |  |  | CN(C)CCC1(c2ccc(Cl)cc2)Cc2ccccc2C(=O)N1C (stereo unspecified)
12 | 0.933 µM | 127% |  |  |  | CN(C)CCC1(c2ccc(Br)cc2)Cc2ccccc2C(=O)O1 (stereo unspecified)
13 | 1.17 µM | 151% |  |  |  | COc1cccc2c1CC(CCN(C)C)(c1ccc(Cl)cc1)N(C)C2=O (stereo unspecified)
14 | 4.17 µM | 77% |  |  |  | C=CCN(C)CCC1(c2ccc(Cl)cc2)Cc2ccccc2C(=O)O1 (stereo unspecified)
15 | 0.148 µM | 126% |  |  |  | Cc1cc2c(cc1C)C(=O)OC(CCN(C)C)(c1ccc3ccccc3c1)C2 (stereo unspecified)

Further lines, the compound ahead of its results:

Row | SMILES | EC50 (Urotensin-2 receptor) | Efficacy [1] | pEC50 [2] | Activity [3] | Activity [4]
16 | C=CCN(CC=C)c1ccc2c(c1)CC(CCN(C)C)(c1ccc(Cl)cc1)OC2=O (stereo unspecified) | 0.724 µM | 132% |  |  | 
17 | COc1cccc(C2(CCN(C)C)Cc3cc(C)c(C)cc3C(=O)O2)c1 (stereo unspecified) | 2.88 µM | 149% |  |  | 
18 | CNCCC1(c2ccc(Cl)cc2)Cc2ccccc2C(=O)O1 (stereo unspecified) | 1.95 µM | 46% |  |  | 
19 | CN(C)CCC1(c2cccc(Br)c2)Cc2ccccc2C(=O)O1 (stereo unspecified) | 2.95 µM | 68% |  |  | 
20 | C=CCN(CC=C)c1ccc(C2(CCN(C)C)Cc3ccccc3C(=O)O2)cc1 (stereo unspecified) |  | inactive | inactive |  | 
21 | CN(C)CCC1(c2ccc(-c3ccccc3)cc2)Cc2ccccc2C(=O)O1 (stereo unspecified) |  | inactive | inactive |  | 
22 | CN(C)CCC1(c2ccc(Cl)cc2)Cc2ccc3ccccc3c2C(=O)O1 (stereo unspecified) | 1.15 µM | 124% |  |  | 
23 | Cc1cc2c(cc1C)C(=O)OC(CCN(C)C)(c1ccc(Cl)c(Cl)c1)C2 (stereo unspecified) | 0.0513 µM | 98% |  | 31% | inactive
24 | C[N+](C)(C)CCC1(c2ccc(Cl)cc2)Cc2ccccc2C(=O)O1 (stereo unspecified) | 3.8 µM | 118% |  |  | 
25 | COc1ccc2c(c1C)CC(CCN(C)C)(c1ccc(Cl)cc1)OC2=O (stereo unspecified) | 1.74 µM | 118% |  |  | 
26 | COc1ccc2c(c1)CC(CCN(C)C)(c1ccc(Cl)cc1)OC2=O (stereo unspecified) | 0.955 µM | 165% |  |  | 
27 | C=CCN(CC=C)c1cccc(C2(CCN(C)C)Cc3ccccc3C(=O)O2)c1 (stereo unspecified) | 2.4 µM | 55% |  |  | 
